Hits are enriched below; roughly 4.2% of the tested compounds scored in any of these assays.
OX1R antag-1: blocks the human orexin 1 receptor; O43613; CHO/OX1R cells, Fluo-8 calcium fluorescence, orexin A; inhibition, % at 5 µM; 0.43% of 330,000 active;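 active = inhibition above its plate's threshold, mean inhibition of all tested compounds on the plate plus 3 SD, cut at about 37% in these data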
TAAR1 ag: human TAAR1 agonism; Q96RJ0; CHO RD-HGA16 TAAR1, Fluo-8 calcium fluorescence; vehicle wells 0%, saturating PEA agonist 100%; activation, % at 3 µM; 0.99% of 360,000 active; AID 624467;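 active = activation above the mean activation of all test compounds in the run plus 3 SD, cut at about 38% in these data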
Target sequence (Q96RJ0 whole entry, looked up): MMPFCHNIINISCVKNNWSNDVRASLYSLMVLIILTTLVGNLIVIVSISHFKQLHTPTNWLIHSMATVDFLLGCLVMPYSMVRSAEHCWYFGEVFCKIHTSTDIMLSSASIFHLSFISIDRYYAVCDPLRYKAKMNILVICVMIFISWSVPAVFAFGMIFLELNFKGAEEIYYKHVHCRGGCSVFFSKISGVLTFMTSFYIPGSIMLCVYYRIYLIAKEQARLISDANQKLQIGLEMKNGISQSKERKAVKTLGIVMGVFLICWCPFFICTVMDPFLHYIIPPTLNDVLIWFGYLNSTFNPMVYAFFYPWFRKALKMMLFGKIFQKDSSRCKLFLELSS
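Assay system – CHO-derived RD-HGA16 cells with stable Gα16 and human TAAR1 · Compound dosing – one-point dosing at 3 µM (nominal) · Incubation – 17-24 h seeding, 75 min 37 °C dye, 30 min RT · Measured by – kinetic Fluo-8 calcium fluorescence · Control set – DMSO vehicle as 0%, PEA at EC100 as 100% · Repeats – single well for each compound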
GalR3 antag: antagonists of human GalR3; inhibition, % at 3 µM; 0.44% of 360,000 active; HEK293 GalR3-CNG cAMP membrane potential fluorescence; galR3 body fused to GalR1 C-terminus; AID 651719;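 active = inhibition above the screen-wide average plus 3 SD, cut at about 13% in these data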;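 also: forskolin and galanin both at EC90 stimulate the cells; cAMP rise reported by CNG channel membrane potential dye signal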
Target sequence (O60755 1-299 limits assumed): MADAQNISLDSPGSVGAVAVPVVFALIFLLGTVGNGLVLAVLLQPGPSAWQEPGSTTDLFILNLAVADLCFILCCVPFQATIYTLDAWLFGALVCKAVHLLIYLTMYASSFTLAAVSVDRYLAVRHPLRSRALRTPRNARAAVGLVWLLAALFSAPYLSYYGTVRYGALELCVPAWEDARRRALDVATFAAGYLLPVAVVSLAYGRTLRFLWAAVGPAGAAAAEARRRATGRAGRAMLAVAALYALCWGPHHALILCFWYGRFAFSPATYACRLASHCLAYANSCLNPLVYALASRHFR
OX1R antag-2: blocks the human orexin 1 receptor. inhibition, % at 6.6 µM. OX1R-expressing cells, FRET antagonist read-out. O43613. 1.8% of 330,000 active. AID 485270; in the data active = inhibition mostly above about 38%, no sharp cut-off; inactive = mostly below about 40%
CHO parental Ca: signal in parental CHO cells, OX1R antagonist counter-screen | inhibition, % at 5.6 µM | parental CHO-K1, ATP-induced calcium, Fluo-8 fluorescence | 0.63% of 330,000 active;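 active = inhibition above that plate's mean sample inhibition plus 3 SD, cut at about 26% in these data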
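test system = CHO parental line | reagent = ATP stimulus | measured by = intracellular calcium via Fluo-8 no-wash fluorescent dye | control set = ATP and no-ATP DMSO wells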
TAAR1 antag: antagonists of human TAAR1. inhibition, % at 3 µM. CHO RD-HGA16 TAAR1, Fluo-8 calcium fluorescence, antagonist. 1.5% of 360,000 active;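 active = inhibition above a per-plate cutoff, the mean inhibition of test compounds on that plate plus 3 SD, cut at about 49% in these data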
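test system = CHO RD-HGA16 cells bearing hTAAR1 | replication = singlicate | controls = DMSO-only wells and EC80 β-PEA-stimulated wells | reagent = EC80 β-phenethylamine stimulus | read-out basis = percent inhibition of PEA-evoked calcium signal, max/basal emission ratio | schedule = seeding 17-24 h prior, 75-min 37 °C, 30-min RT dye loading | signal = kinetic Fluo-8 calcium fluorescence measurement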
OX1R Fluo8 conf: OX1R (human) antagonism, confirmed; inhibition, % at 5 µM; 38% of 1,100 active; CHO/OX1R cells, orexin A calcium Fluo-8 fluorescence; shares compounds with OX1R antag-1; in the data active = inhibition above about 29%
CHO Ca triplic: counter-screen: parental CHO calcium response change, triplicate | shares compounds with OX1R antag-1 | parental CHO-K1, ATP-induced calcium, Fluo-8 fluorescence | inhibition, % at 5.6 µM | 9.3% of 1,100 active;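 active = inhibition above a per-plate limit, the mean inhibition of that plate's test compounds plus 3 SD, cut at about 25% in these data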
Large screens that a line does not name were inactive (follow-up assays come after a bar, where shown).

CCOC(=O)/C(=C\C=C1/Sc2ccccc2N1CC)C(C)=O	none | OX1R Fluo8 conf 34 | CHO Ca triplic 35
N#CCCn1cc(/C=N/NC(N)=S)c(-c2ccc(-c3ccccc3)cc2)n1	none | OX1R Fluo8 conf inactive | CHO Ca triplic inactive
CCN(CC)c1ccc(/C=N\NC(N)=O)cc1	none | OX1R Fluo8 conf inactive | CHO Ca triplic inactive
CCOc1cc(/C=N\NC(=O)c2c(C)nc3ccccn23)ccc1O	none
CCN1C(=O)/C(=C/C=C2/Sc3ccccc3N2CCO)SC1=S	none | OX1R Fluo8 conf inactive | CHO Ca triplic 25
COC(=O)[C@H](CC(C)C)NC(=O)NC1CCCc2ccccc21 (some centres not stated)	none | OX1R Fluo8 conf inactive | CHO Ca triplic inactive
COc1ccc(-c2cnc3c(NC=O)cc(-c4cc(OC)c(OC)c(OC)c4)cn23)cc1OC	none (no result: OX1R antag-1, OX1R antag-2, CHO parental Ca)
Cc1cc(S(=O)(=O)NCc2ccc3c(c2)OCO3)ccc1F	none
Nc1ccc(-c2nc3ccc(-c4nc5ccccc5o4)cc3[nH]2)cc1	none | OX1R Fluo8 conf inactive | CHO Ca triplic inactive
CCCN1C(=O)/C(=C/C=C2\N(CC)c3ccccc3C2(C)C)SC1=S	none | OX1R Fluo8 conf 55 | CHO Ca triplic 52
COc1cc(/C=C(\C#N)c2nc3ccccc3o2)ccc1O	TAAR1 ag 58, TAAR1 antag 51 | OX1R Fluo8 conf 56 | CHO Ca triplic 56
CC(=O)N1c2ccc(Cl)cc2C2OCCC2C1c1ccco1 (configuration not stated)	none
CCCOC(=O)C1C2C=CC3(CN(c4ccc(Cl)c(F)c4)C(=O)C13)O2 (configuration not stated)	none
CCC1CCCCN1C(=O)CSc1nc(N)c(NC(=O)c2ccc(OC)c(OC)c2)c(=O)[nH]1 (configuration not stated)	none (no result: GalR3 antag)
O=C(Oc1cccnc1)c1ccc([N+](=O)[O-])cc1Cl	none
CCN1C(=O)CC(NNC(=O)c2ccc(Cl)cc2)C1=O (configuration not stated)	none
Cc1ccc(NC(=O)C2=C(c3ccccc3)S(=O)(=O)CCS2(=O)=O)cc1	none | OX1R Fluo8 conf 43 | CHO Ca triplic inactive
CCC(NC(=O)c1cc(COc2cc(C)c(Cl)c(C)c2)on1)c1ccncc1 (configuration not stated)	OX1R antag-1 42, TAAR1 ag 43 | OX1R Fluo8 conf inactive | CHO Ca triplic inactive
COc1cccc(Cn2c(=O)c3ccccc3n3nc(C)cc23)c1	none
COCCNc1nnc(SCC(=O)NC(=O)c2ccccc2OC)s1	none
O=C(COc1ccc2ccc(=O)oc2c1)Nc1cccc(S(=O)(=O)N2CCCCC2)c1	none | OX1R Fluo8 conf inactive | CHO Ca triplic inactive
COc1cc2c(cc1OC)CN(C(=O)Cn1ccccc1=O)CC2	OX1R antag-1 51 (no result: TAAR1 ag, GalR3 antag, TAAR1 antag) | OX1R Fluo8 conf inactive | CHO Ca triplic inactive
Cc1cc(C)c2c(c1)NC(c1cc3c(cc1Br)OCO3)C1CC=CC21 (configuration not stated)	none
CCc1c(C)sc(NC(=S)Nc2nc(C)cc(C)n2)c1C(=O)OC	none | OX1R Fluo8 conf 45 | CHO Ca triplic inactive
CCCCOC(=O)c1ccc(NC(=O)c2cc(Cl)ccc2OC)cc1	none | OX1R Fluo8 conf 29 | CHO Ca triplic inactive
O=C(CCN1C(=O)/C(=C/c2ccccc2)SC1=S)NNC(=O)c1cccnc1	OX1R antag-1 46, TAAR1 antag 60 | OX1R Fluo8 conf 47 | CHO Ca triplic 69
COC(=O)c1cccc(NC(=O)NC(=O)c2ccc(Cl)cc2)c1	none
Cc1nn(CC(=O)c2ccc(Cl)cc2Cl)c(C)[n+]1N	none
O=C(COC(=O)c1cccc(S(=O)(=O)N2CCOCC2)c1)Nc1nc(-c2ccccc2Cl)cs1	none | OX1R Fluo8 conf 36 | CHO Ca triplic 26
COC(=O)[C@]12CCCCC=C1N(CCc1ccc(OC)c(OC)c1)C(=O)[C@H](CC(=O)N1CCN(C(=O)C3CC3)CC1)C2	none (no result: OX1R antag-1, OX1R antag-2, CHO parental Ca)
Cc1cccc(-c2nnc(-c3cccc(NC(=O)Cc4cccs4)c3)o2)c1	OX1R antag-1 65, TAAR1 antag 74 | OX1R Fluo8 conf inactive | CHO Ca triplic inactive
CC(=O)c1c(C)[nH]c(C(=O)CN2CCN(S(=O)(=O)c3ccc(C(C)C)cc3)CC2)c1C	none | OX1R Fluo8 conf inactive | CHO Ca triplic inactive
CCOC(=O)CNC(=O)Cn1cnc2sc(C)c(S(=O)(=O)N3CCC(C)CC3)c2c1=O	none
N#Cc1ccccc1OCC(=O)Nc1cccc(S(=O)(=O)N2CCCCCC2)c1	TAAR1 antag 53 | OX1R Fluo8 conf inactive | CHO Ca triplic inactive
OC(COc1ccc(Cl)cc1)CN1CCN(c2ccccc2)CC1 (configuration not stated)	none
CCOC(=O)c1c(NC(=O)C2CCCN2S(=O)(=O)c2cccc3nsnc23)sc(C)c1C (configuration not stated)	none (no result: OX1R antag-1, OX1R antag-2, CHO parental Ca)
CCOc1cc2c(cc1/C=C/c1noc(C)c1[N+](=O)[O-])OC(C)C2 (configuration not stated)	none | OX1R Fluo8 conf 51 | CHO Ca triplic 44
COc1ccc(CCN2CC(C(=O)OC(C)C(=O)Nc3cccc(Cl)c3)CC2=O)cc1OC (configuration not stated)	none
Cc1ccc(S(=O)(=O)N2CCOCC2)cc1NC(=O)COC(=O)CCc1c[nH]c2ccccc12	none | OX1R Fluo8 conf inactive | CHO Ca triplic inactive
Cc1nc(C)c(C(=O)NCc2ccc(Cl)cc2)o1	none (no result: TAAR1 ag, GalR3 antag, TAAR1 antag)
CCCCNc1c(-c2ccc(Sc3ccc(OC)cc3)cc2)nc2cc(C)ccn12	none
CC1CCc2sc(C(=O)OC(C)C(=O)Nc3ncc(Cl)cc3Cl)cc2C1 (configuration not stated)	none (no result: TAAR1 ag, GalR3 antag, TAAR1 antag)
FC(F)(F)c1cnc(Oc2cccc3ccccc23)c(Cl)c1	none
O=C(CCS(=O)(=O)c1ccc(Cl)cc1)Nc1ccc(F)cc1	none
NCCCC[C@H]1NC(=O)[C@H](CCC(=O)O)NC(=O)c2cc([N+](=O)[O-])cc(I)c2OCC[C@@H](C(N)=O)NC1=O	none (no result: TAAR1 ag, GalR3 antag, TAAR1 antag)
COc1ccc(CCNC(=O)c2ccc(CS(=O)(=O)c3ccc(Cl)cc3)o2)cc1OC	none
O=C(NCc1nc(-c2ccc(C(F)(F)F)cc2)no1)Nc1cc(Cl)cc(Cl)c1	none | OX1R Fluo8 conf inactive | CHO Ca triplic 48
COc1cc(OC)cc(C(=O)Nc2cccc(-c3ccc4nncn4n3)c2)c1	none (no result: TAAR1 ag, GalR3 antag, TAAR1 antag)
O=C(Nc1cccc(S(=O)(=O)Nc2ccc(SC(F)F)cc2)c1)C1CCC1	none | OX1R Fluo8 conf inactive | CHO Ca triplic inactive
COc1cc(C(=O)Nc2ccc(NC(=O)c3ccccc3)nc2)cc(OC)c1OC	none
Cc1ccnc(NC(=O)COc2ccc(Cl)cc2)n1	none
